Assay results from ChEMBL document CHEMBL5303300, “EUbOPEN Chemogenomics Library - Multiplex” (2023).
Several values for one entry are separate records, joined by “and”; a condition that tells them apart may be missing. Identical values can stand only once. *1 amine or outer side, *2 acyl side, *3 side chain or, on linkers, in order; H or OH if unused. Where a SMILES comes first, the peptide text is derived from it. Bridges are numbered along the chain shown (N, C = ends). Roman numbers before positions name the chains, in order. [ ]: non-standard residue; d: D form. Hexamethylenediamine = C(CCCN[*:2])CCN[*:1]; Dip = N[C@H](C(=O)O)C(c1ccccc1)c1ccccc1; Chg = N[C@H](C(=O)O)C1CCCCC1; NMeA = CN[C@@H](C)C(=O)O

System: HEK-293T
Experiment: Multiplex assay against HEK293T
Format: toxicity, cell-based
Details: human, number of replicates 2
In short: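 Hoechst33342, BioTracker Green Microtubule Cytoskeleton Dye, MitoTracker Red and Annexin V Alexa Fluor 680 were added to live cells at seeding, and imaging on a CQ1 microscope at 37°C and 5% CO2 followed compound addition. Gating by CellPathfinder machine learning separated cells into Hoechst high-intensity objects or normal cells, then normal cells into healthy, pyknosed or fragmented nuclei, then pyknosed cells into mitotic or apoptotic. Per cents of healthy-nucleus cells are reported for the tubulin, mitochondrial-mass and membrane-permeability phenotypes.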

[1] = 12 h, 1 µM, compound concentration 1 uM
[2] = 12 h, 10 µM, compound concentration 10 uM
[3] = 24 h, 1 µM, compound concentration 1 uM
[4] = 24 h, 10 µM, compound concentration 10 uM
[5] = 48 h, 1 µM, compound concentration 1 uM
[6] = 48 h, 10 µM, compound concentration 10 uM

CNS(=O)(=O)c1ccc(N(C)C)c(Nc2ncnc3cc(OC)c(OC)cc23)c1
Population Apoptotic (%) [1]: 51% and 45%
Population Fragmented Nuclei (%) [1]: 3% and 2%
Population Healthy Nuclei (%) [1]: 81% and 83%
Population Hoechst High Intensity Objects (%) [1]: 5% and 8%
Population Membrane Permeable-Phenotype (%) [1]: 2%
Population Mitochondria Different-Phenotype (%) [1]: 17% and 12%
Population Mitotic Cells (%) [1]: 48% and 54%
Population Normal (%) [1]: 94% and 91%
Population Pyknosed Nuclei (%) [1]: 14%
Population Tubulin-Different-Phenotype (%) [1]: 37% and 34%
Total Cell Count [1]: 547 and 550
Population Apoptotic (%) [2]: 47% and 54%
Population Fragmented Nuclei (%) [2]: 2% and 3%
Population Healthy Nuclei (%) [2]: 87% and 88%
Population Hoechst High Intensity Objects (%) [2]: 7%
Population Membrane Permeable-Phenotype (%) [2]: 2% and 1%
Population Mitochondria Different-Phenotype (%) [2]: 26% and 24%
Population Mitotic Cells (%) [2]: 52% and 45%
Population Normal (%) [2]: 92%
Population Pyknosed Nuclei (%) [2]: 9% and 8%
Population Tubulin-Different-Phenotype (%) [2]: 59%
Total Cell Count [2]: 607
Population Apoptotic (%) [3]: 45% and 47%
Population Fragmented Nuclei (%) [3]: 5% and 7%
Population Healthy Nuclei (%) [3]: 86% and 84%
Population Hoechst High Intensity Objects (%) [3]: 7% and 6%
Population Membrane Permeable-Phenotype (%) [3]: 3% and 1%
Population Mitochondria Different-Phenotype (%) [3]: 4%
Population Mitotic Cells (%) [3]: 54% and 52%
Population Normal (%) [3]: 92% and 93%
Population Pyknosed Nuclei (%) [3]: 8%
Population Tubulin-Different-Phenotype (%) [3]: 13% and 17%
Total Cell Count [3]: 888 and 859
Population Apoptotic (%) [4]: 53% and 62%
Population Fragmented Nuclei (%) [4]: 3% and 5%
Population Healthy Nuclei (%) [4]: 89% and 87%
Population Hoechst High Intensity Objects (%) [4]: 8% and 11%
Population Membrane Permeable-Phenotype (%) [4]: 1%
Population Mitochondria Different-Phenotype (%) [4]: 16% and 20%
Population Mitotic Cells (%) [4]: 46% and 37%
Population Normal (%) [4]: 91% and 88%
Population Pyknosed Nuclei (%) [4]: 7%
Population Tubulin-Different-Phenotype (%) [4]: 51% and 49%
Total Cell Count [4]: 699 and 675
Population Apoptotic (%) [5]: 18% and 9%
Population Fragmented Nuclei (%) [5]: 13% and 11%
Population Healthy Nuclei (%) [5]: 83% and 85%
Population Hoechst High Intensity Objects (%) [5]: 7% and 8%
Population Membrane Permeable-Phenotype (%) [5]: 5% and 3%
Population Mitochondria Different-Phenotype (%) [5]: 0%
Population Mitotic Cells (%) [5]: 81% and 90%
Population Normal (%) [5]: 92% and 91%
Population Pyknosed Nuclei (%) [5]: 3%
Population Tubulin-Different-Phenotype (%) [5]: 5%
Total Cell Count [5]: 2132 and 1975
Population Apoptotic (%) [6]: 20% and 37%
Population Fragmented Nuclei (%) [6]: 11% and 8%
Population Healthy Nuclei (%) [6]: 86% and 87%
Population Hoechst High Intensity Objects (%) [6]: 12%
Population Membrane Permeable-Phenotype (%) [6]: 3% and 2%
Population Mitochondria Different-Phenotype (%) [6]: 2%
Population Mitotic Cells (%) [6]: 80% and 62%
Population Normal (%) [6]: 87%
Population Pyknosed Nuclei (%) [6]: 2% and 4%
Population Tubulin-Different-Phenotype (%) [6]: 39%
Total Cell Count [6]: 1182 and 985

CN[C@@H](C)C(=O)N[C@H](C(=O)N1CCC[C@H]1C(=O)N[C@H](C(=O)NCCCCCCNC(=O)[C@@H](NC(=O)[C@@H]1CCCN1C(=O)[C@@H](NC(=O)[C@H](C)NC)C1CCCCC1)C(c1ccccc1)c1ccccc1)C(c1ccccc1)c1ccccc1)C1CCCCC1 (I: H-[NMeA][Chg]P[Dip] / II: H-[NMeA][Chg]P[Dip]; linker I:C-II:C via Hexamethylenediamine)
Population Apoptotic (%) [1]: 45% and 56%
Population Fragmented Nuclei (%) [1]: 3% and 1%
Population Healthy Nuclei (%) [1]: 85%
Population Hoechst High Intensity Objects (%) [1]: 7% and 5%
Population Membrane Permeable-Phenotype (%) [1]: 2%
Population Mitochondria Different-Phenotype (%) [1]: 27% and 23%
Population Mitotic Cells (%) [1]: 54% and 43%
Population Normal (%) [1]: 92% and 94%
Population Pyknosed Nuclei (%) [1]: 10% and 13%
Population Tubulin-Different-Phenotype (%) [1]: 59% and 58%
Total Cell Count [1]: 599 and 505
Population Apoptotic (%) [2]: 83% and 76%
Population Fragmented Nuclei (%) [2]: 4% and 2%
Population Healthy Nuclei (%) [2]: 75% and 79%
Population Hoechst High Intensity Objects (%) [2]: 12% and 5%
Population Membrane Permeable-Phenotype (%) [2]: 3% and 0%
Population Mitochondria Different-Phenotype (%) [2]: 76%
Population Mitotic Cells (%) [2]: 16% and 23%
Population Normal (%) [2]: 87% and 94%
Population Pyknosed Nuclei (%) [2]: 20% and 17%
Population Tubulin-Different-Phenotype (%) [2]: 96% and 98%
Total Cell Count [2]: 501 and 525
Population Apoptotic (%) [3]: 43% and 54%
Population Fragmented Nuclei (%) [3]: 5% and 3%
Population Healthy Nuclei (%) [3]: 87%
Population Hoechst High Intensity Objects (%) [3]: 6% and 7%
Population Membrane Permeable-Phenotype (%) [3]: 2% and 1%
Population Mitochondria Different-Phenotype (%) [3]: 16% and 20%
Population Mitotic Cells (%) [3]: 56% and 45%
Population Normal (%) [3]: 93%
Population Pyknosed Nuclei (%) [3]: 7% and 8%
Population Tubulin-Different-Phenotype (%) [3]: 40% and 44%
Total Cell Count [3]: 944 and 671
Population Apoptotic (%) [4]: 79% and 67%
Population Fragmented Nuclei (%) [4]: 7% and 4%
Population Healthy Nuclei (%) [4]: 66% and 80%
Population Hoechst High Intensity Objects (%) [4]: 12% and 7%
Population Membrane Permeable-Phenotype (%) [4]: 1% and 0%
Population Mitochondria Different-Phenotype (%) [4]: 85% and 82%
Population Mitotic Cells (%) [4]: 20% and 32%
Population Normal (%) [4]: 87% and 92%
Population Pyknosed Nuclei (%) [4]: 26% and 15%
Population Tubulin-Different-Phenotype (%) [4]: 92% and 95%
Total Cell Count [4]: 463 and 559
Population Apoptotic (%) [5]: 19% and 25%
Population Fragmented Nuclei (%) [5]: 9% and 7%
Population Healthy Nuclei (%) [5]: 86% and 87%
Population Hoechst High Intensity Objects (%) [5]: 6% and 8%
Population Membrane Permeable-Phenotype (%) [5]: 3% and 0%
Population Mitochondria Different-Phenotype (%) [5]: 2% and 5%
Population Mitotic Cells (%) [5]: 80% and 74%
Population Normal (%) [5]: 93% and 91%
Population Pyknosed Nuclei (%) [5]: 3% and 5%
Population Tubulin-Different-Phenotype (%) [5]: 18% and 25%
Total Cell Count [5]: 2232 and 1305
Population Apoptotic (%) [6]: 80% and 75%
Population Fragmented Nuclei (%) [6]: 9% and 7%
Population Healthy Nuclei (%) [6]: 72% and 74%
Population Hoechst High Intensity Objects (%) [6]: 9% and 10%
Population Membrane Permeable-Phenotype (%) [6]: 4% and 2%
Population Mitochondria Different-Phenotype (%) [6]: 53% and 56%
Population Mitotic Cells (%) [6]: 19% and 24%
Population Normal (%) [6]: 90% and 89%
Population Pyknosed Nuclei (%) [6]: 18% and 17%
Population Tubulin-Different-Phenotype (%) [6]: 82% and 84%
Total Cell Count [6]: 653 and 709
